Results as given in ChEMBL document CHEMBL1140876, “Synthesis and antibacterial property of quinolines with potent DNA gyrase activity” (2009).
In brackets after ≈: the same amount, converted by molar mass. Activity calls are given as the source filed them. The calls are words filed in the database; no cut-off is given here.

Legend:
Klebsiella pneumoniae [1] = experiment: Antimicrobial activity against Klebsiella pneumoniae by broth microdilution assay; type: functional
How it was run: (§1)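 Broth microdilution per NCCLS 1997 in 96-well plate; final inoculum 10^5 cfu/mL; incubated 35.7 °C in air 18–20 h; MIC read as lowest concentration with no visible growth.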

Salmonella typhimurium [2] = experiment: Antimicrobial activity against Salmonella Typhimurium at 15 ug after 24 hrs by disk diffusion method; type: functional, Salmonella enterica subsp. enterica serovar Typhimurium; conditions: Salmonella enterica, read-out: IZ
How it was run: (§2)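 Inoculum made in 0.85% saline against McFarland standard, swabbed evenly onto nutrient agar; sterile filter-paper discs set equidistant and loaded with equal volumes of drug at varying amounts; zone of inhibition measured after 24 h at 37 °C; ciprofloxacin reference.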

Klebsiella pneumoniae [3] = experiment: Antimicrobial activity against Klebsiella pneumoniae at 20 ug after 24 hrs by disk diffusion method; type: functional; conditions: read-out: IZ; how it was run: as §2
Staphylococcus aureus [4] = experiment: Antimicrobial activity against Staphylococcus aureus by broth microdilution assay; type: functional; how it was run: as §1
Bacillus subtilis [5] = experiment: Antimicrobial activity against Bacillus subtilis at 5 ug after 24 hrs by disk diffusion method; type: functional; conditions: read-out: IZ; how it was run: as §2
Pseudomonas aeruginosa [6] = experiment: Antimicrobial activity against Pseudomonas aeruginosa at 15 ug after 24 hrs by disk diffusion method; type: functional; conditions: read-out: IZ; how it was run: as §2
Staphylococcus aureus [7] = experiment: Antimicrobial activity against Staphylococcus aureus at 15 ug after 24 hrs by disk diffusion method; type: functional; conditions: read-out: IZ; how it was run: as §2
Salmonella typhimurium [8] = experiment: Antimicrobial activity against Salmonella Typhimurium at 10 ug after 24 hrs by disk diffusion method; type: functional, Salmonella enterica subsp. enterica serovar Typhimurium; conditions: Salmonella enterica, read-out: IZ; how it was run: as §2
Salmonella typhimurium [9] = experiment: Antimicrobial activity against Salmonella Typhimurium at 5 ug after 24 hrs by disk diffusion method; type: functional, Salmonella enterica subsp. enterica serovar Typhimurium; conditions: Salmonella enterica, read-out: IZ; how it was run: as §2
Escherichia coli [10] = experiment: Antimicrobial activity against Escherichia coli at 20 ug after 24 hrs by disk diffusion method; type: functional; conditions: read-out: IZ; how it was run: as §2
Staphylococcus aureus [11] = experiment: Antimicrobial activity against Staphylococcus aureus at 10 ug after 24 hrs by disk diffusion method; type: functional; conditions: read-out: IZ; how it was run: as §2
Escherichia coli [12] = experiment: Antimicrobial activity against Escherichia coli at 15 ug after 24 hrs by disk diffusion method; type: functional; conditions: read-out: IZ; how it was run: as §2
Salmonella typhi = experiment: Antimicrobial activity against Salmonella typhi by broth microdilution assay; type: functional, Salmonella enterica subsp. enterica serovar Typhi; conditions: Salmonella enterica
How it was run: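 Broth microdilution in 96-well plates following the NCCLS 1997 protocol. Final inoculum was 10^5 cfu/mL, with a control organism run alongside. Plates were incubated at 35.7 °C in air for 18–20 h. MIC is the lowest concentration with no visible growth.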

Salmonella typhimurium [13] = experiment: Antimicrobial activity against Salmonella Typhimurium at 20 ug after 24 hrs by disk diffusion method; type: functional, Salmonella enterica subsp. enterica serovar Typhimurium; conditions: Salmonella enterica, read-out: IZ; how it was run: as §2
Escherichia coli [14] = experiment: Antimicrobial activity against Escherichia coli by broth microdilution assay; type: functional; how it was run: as §1
Klebsiella pneumoniae [15] = experiment: Antimicrobial activity against Klebsiella pneumoniae at 10 ug after 24 hrs by disk diffusion method; type: functional; conditions: read-out: IZ; how it was run: as §2
Klebsiella pneumoniae [16] = experiment: Antimicrobial activity against Klebsiella pneumoniae at 15 ug after 24 hrs by disk diffusion method; type: functional; conditions: read-out: IZ; how it was run: as §2
Bacillus subtilis [17] = experiment: Antimicrobial activity against Bacillus subtilis at 10 ug after 24 hrs by disk diffusion method; type: functional; conditions: read-out: IZ; how it was run: as §2
Escherichia coli [18] = experiment: Antimicrobial activity against Escherichia coli at 5 ug after 24 hrs by disk diffusion method; type: functional; conditions: read-out: IZ; how it was run: as §2
Escherichia coli [19] = experiment: Antimicrobial activity against Escherichia coli at 25 ug after 24 hrs by disk diffusion method; type: functional; conditions: read-out: IZ; how it was run: as §2
Bacillus subtilis [20] = experiment: Antimicrobial activity against Bacillus subtilis at 25 ug after 24 hrs by disk diffusion method; type: functional; conditions: read-out: IZ; how it was run: as §2
Staphylococcus aureus [21] = experiment: Antimicrobial activity against Staphylococcus aureus at 20 ug after 24 hrs by disk diffusion method; type: functional; conditions: read-out: IZ; how it was run: as §2
Bacillus subtilis [22] = experiment: Antimicrobial activity against Bacillus subtilis by broth microdilution assay; type: functional; how it was run: as §1
Bacillus subtilis [23] = experiment: Antimicrobial activity against Bacillus subtilis at 20 ug after 24 hrs by disk diffusion method; type: functional; conditions: read-out: IZ; how it was run: as §2
Klebsiella pneumoniae [24] = experiment: Antimicrobial activity against Klebsiella pneumoniae at 5 ug after 24 hrs by disk diffusion method; type: functional; conditions: read-out: IZ; how it was run: as §2
Staphylococcus aureus [25] = experiment: Antimicrobial activity against Staphylococcus aureus at 25 ug after 24 hrs by disk diffusion method; type: functional; conditions: read-out: IZ; how it was run: as §2
Escherichia coli [26] = experiment: Antimicrobial activity against Escherichia coli at 10 ug after 24 hrs by disk diffusion method; type: functional; conditions: read-out: IZ; how it was run: as §2
[27] = Inhibition of DNA gyrase assessed as conversion of relaxed pBR322 to supercoiled form
How it was run: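 Supercoiling in 15 µL reactions: gyrase assay buffer, 150 ng relaxed pBR322, 2–3 µL purified DNA gyrase, 3 h at 37 °C (E. coli); stopped with 50% glycerol/0.25% bromophenol blue; 1% agarose in 1× TBE pH 8.3, 90 V 3 h; ethidium bromide stain; supercoiled band brightness by densitometry. Ciprofloxacin comparator.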

Pseudomonas aeruginosa [28] = experiment: Antimicrobial activity against Pseudomonas aeruginosa by broth microdilution assay; type: functional; how it was run: as §1
Salmonella typhimurium [29] = experiment: Antimicrobial activity against Salmonella Typhimurium at 25 ug after 24 hrs by disk diffusion method; type: functional, Salmonella enterica subsp. enterica serovar Typhimurium; conditions: Salmonella enterica, read-out: IZ; how it was run: as §2
Pseudomonas aeruginosa [30] = experiment: Antimicrobial activity against Pseudomonas aeruginosa at 25 ug after 24 hrs by disk diffusion method; type: functional; conditions: read-out: IZ; how it was run: as §2
Staphylococcus aureus [31] = experiment: Antimicrobial activity against Staphylococcus aureus at 5 ug after 24 hrs by disk diffusion method; type: functional; conditions: read-out: IZ; how it was run: as §2
Bacillus subtilis [32] = experiment: Antimicrobial activity against Bacillus subtilis at 15 ug after 24 hrs by disk diffusion method; type: functional; conditions: read-out: IZ; how it was run: as §2
Pseudomonas aeruginosa [33] = experiment: Antimicrobial activity against Pseudomonas aeruginosa at 10 ug after 24 hrs by disk diffusion method; type: functional; conditions: read-out: IZ; how it was run: as §2
Pseudomonas aeruginosa [34] = experiment: Antimicrobial activity against Pseudomonas aeruginosa at 20 ug after 24 hrs by disk diffusion method; type: functional; conditions: read-out: IZ; how it was run: as §2
[35] = Inhibition of DNA gyrase assessed as pBR322 DNA relaxation at 1 uM
How it was run: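 Relaxation without ATP: gyrase (60 nM) with supercoiled pBR322 DNA (6 nM) and drug at […] for 1 h at 37 °C; relaxation judged by gel. Ciprofloxacin, novobiocin and nalidixic acid comparators.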

Klebsiella pneumoniae [36] = experiment: Antimicrobial activity against Klebsiella pneumoniae at 25 ug after 24 hrs by disk diffusion method; type: functional; conditions: read-out: IZ; how it was run: as §2
Pseudomonas aeruginosa [37] = experiment: Antimicrobial activity against Pseudomonas aeruginosa at 5 ug after 24 hrs by disk diffusion method; type: functional; conditions: read-out: IZ; how it was run: as §2

## c1ccc(C2c3cc(Cc4ccc5c(c4)C(c4ccccc4)C4Cn6cccc6C4N5)ccc3NC3c4cccn4CC32)cc1 (stereo not given)
Klebsiella pneumoniae [1]
  MIC50: 0.125 µg/mL (≈ 0.214 µM)
  MIC90: 2 µg/mL (≈ 3.42 µM)
Salmonella typhimurium [2]
  zone of inhibition at 15 µg/disc: 18 mm
Klebsiella pneumoniae [3]
  zone of inhibition at 20 µg/disc: 24 mm
Staphylococcus aureus [4]
  MIC50: 128 µg/mL (≈ 219 µM)
  MIC90: 128 µg/mL (≈ 219 µM)
Bacillus subtilis [5]
  zone of inhibition at 5 µg/disc: 7 mm
Pseudomonas aeruginosa [6]
  zone of inhibition at 15 µg/disc: 26 mm
Staphylococcus aureus [7]
  zone of inhibition at 15 µg/disc: 15 mm
Salmonella typhimurium [8]
  zone of inhibition at 10 µg/disc: 16 mm
Salmonella typhimurium [9]
  zone of inhibition at 5 µg/disc: 10 mm
Escherichia coli [10]
  zone of inhibition at 20 µg/disc: 21 mm
Staphylococcus aureus [11]
  zone of inhibition at 10 µg/disc: 13 mm
Escherichia coli [12]
  zone of inhibition at 15 µg/disc: 16 mm
Salmonella typhi
  MIC50: 2.51 µg/mL (≈ 4.29 µM)
  MIC90: 5 µg/mL (≈ 8.55 µM)
Salmonella typhimurium [13]
  zone of inhibition at 20 µg/disc: 22 mm
Escherichia coli [14]
  MIC50: 2 µg/mL (≈ 3.42 µM)
  MIC90: 8 µg/mL (≈ 13.7 µM)
Klebsiella pneumoniae [15]
  zone of inhibition at 10 µg/disc: 16 mm
Klebsiella pneumoniae [16]
  zone of inhibition at 15 µg/disc: 19 mm
Bacillus subtilis [17]
  zone of inhibition at 10 µg/disc: 9 mm
Escherichia coli [18]
  zone of inhibition at 5 µg/disc: 11 mm
Escherichia coli [19]
  zone of inhibition at 25 µg/disc: 22 mm
Bacillus subtilis [20]
  zone of inhibition at 25 µg/disc: 13 mm
Staphylococcus aureus [21]
  zone of inhibition at 20 µg/disc: 17 mm
Bacillus subtilis [22]
  MIC50: 0.25 µg/mL (≈ 0.428 µM)
  MIC90: 5 µg/mL (≈ 8.55 µM)
Bacillus subtilis [23]
  zone of inhibition at 20 µg/disc: 12 mm
Klebsiella pneumoniae [24]
  zone of inhibition at 5 µg/disc: 12 mm
Staphylococcus aureus [25]
  zone of inhibition at 25 µg/disc: 21 mm
Escherichia coli [26]
  zone of inhibition at 10 µg/disc: 14 mm
[27]
  Activity: Active
Pseudomonas aeruginosa [28]
  MIC50: 1 µg/mL (≈ 1.71 µM)
  MIC90: 8 µg/mL (≈ 13.7 µM)
Salmonella typhimurium [29]
  zone of inhibition at 25 µg/disc: 24 mm
Pseudomonas aeruginosa [30]
  zone of inhibition at 25 µg/disc: 30 mm
Staphylococcus aureus [31]
  zone of inhibition at 5 µg/disc: 9 mm
Bacillus subtilis [32]
  zone of inhibition at 15 µg/disc: 10 mm
Pseudomonas aeruginosa [33]
  zone of inhibition at 10 µg/disc: 24 mm
Pseudomonas aeruginosa [34]
  zone of inhibition at 20 µg/disc: 28 mm
[35]
  Activity: Active
Klebsiella pneumoniae [36]
  zone of inhibition at 25 µg/disc: 26 mm
Pseudomonas aeruginosa [37]
  zone of inhibition at 5 µg/disc: 20 mm

## O=C(O)c1cn(C2CC2)c2cc(N3CCNCC3)c(F)cc2c1=O [CIPROFLOXACIN]
Klebsiella pneumoniae [1]
  MIC50: 0.03 µg/mL (≈ 0.0905 µM)
  MIC90: 0.5 µg/mL (≈ 1.51 µM)
Salmonella typhimurium [2]
  zone of inhibition at 15 µg/disc: 18 mm
Klebsiella pneumoniae [3]
  zone of inhibition at 20 µg/disc: 34 mm
Staphylococcus aureus [4]
  MIC50: 0.5 µg/mL (≈ 1.51 µM)
  MIC90: 1 µg/mL (≈ 3.02 µM)
Bacillus subtilis [5]
  zone of inhibition at 5 µg/disc: 6 mm
Pseudomonas aeruginosa [6]
  zone of inhibition at 15 µg/disc: 16 mm
Staphylococcus aureus [7]
  zone of inhibition at 15 µg/disc: 26 mm
Salmonella typhimurium [8]
  zone of inhibition at 10 µg/disc: 16 mm
Salmonella typhimurium [9]
  zone of inhibition at 5 µg/disc: 14 mm
Staphylococcus aureus [11]
  zone of inhibition at 10 µg/disc: 24 mm
Escherichia coli [12]
  zone of inhibition at 15 µg/disc: 18 mm
Salmonella typhi
  MIC50: 0.04 µg/mL (≈ 0.121 µM)
  MIC90: 0.15 µg/mL (≈ 0.453 µM)
Salmonella typhimurium [13]
  zone of inhibition at 20 µg/disc: 22 mm
Escherichia coli [14]
  MIC50: 0.015 µg/mL (≈ 0.0453 µM)
  MIC90: 0.03 µg/mL (≈ 0.0905 µM)
Klebsiella pneumoniae [15]
  zone of inhibition at 10 µg/disc: 26 mm
Klebsiella pneumoniae [16]
  zone of inhibition at 15 µg/disc: 30 mm
Bacillus subtilis [17]
  zone of inhibition at 10 µg/disc: 7 mm
Bacillus subtilis [20]
  zone of inhibition at 25 µg/disc: 12 mm
Staphylococcus aureus [21]
  zone of inhibition at 20 µg/disc: 30 mm
Bacillus subtilis [22]
  MIC50: 0.04 µg/mL (≈ 0.121 µM)
  MIC90: 0.15 µg/mL (≈ 0.453 µM)
Bacillus subtilis [23]
  zone of inhibition at 20 µg/disc: 10 mm
Klebsiella pneumoniae [24]
  zone of inhibition at 5 µg/disc: 24 mm
Staphylococcus aureus [25]
  zone of inhibition at 25 µg/disc: 36 mm
Escherichia coli [26]
  zone of inhibition at 10 µg/disc: 16 mm
[27]
  Activity: Active
Pseudomonas aeruginosa [28]
  MIC50: 0.125 µg/mL (≈ 0.377 µM)
  MIC90: 1 µg/mL (≈ 3.02 µM)
Salmonella typhimurium [29]
  zone of inhibition at 25 µg/disc: 24 mm
Pseudomonas aeruginosa [30]
  zone of inhibition at 25 µg/disc: 23 mm
Staphylococcus aureus [31]
  zone of inhibition at 5 µg/disc: 22 mm
Bacillus subtilis [32]
  zone of inhibition at 15 µg/disc: 9 mm
Pseudomonas aeruginosa [33]
  zone of inhibition at 10 µg/disc: 14 mm
Pseudomonas aeruginosa [34]
  zone of inhibition at 20 µg/disc: 20 mm
[35]
  Activity: Active
Klebsiella pneumoniae [36]
  zone of inhibition at 25 µg/disc: 36 mm
Pseudomonas aeruginosa [37]
  zone of inhibition at 5 µg/disc: 12 mm
